In ChEMBL document CHEMBL1121966, “(2R*,3S*)-1-[125I]Iodo-2,3-bis(4-hydroxyphenyl)pentane ([125I]iodonorhexestrol) and (2R*,3S*)-1-[77Br]Bromo-2,3-bis(4-hydroxyphenyl)pentane ([77Br]bromonorhexestrol), two gamma-emitting estrogens that show receptor-mediated uptake by target tissues in vivo” (1982):

Experiments:
Assay type in all cases: functional
[1] = Spleen/blood distribution ratio was determined immature female rats at 1 hr
Procedure, shortened: (§1)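 Immature (25 day) female Sprague-Dawley rats (ca. 50 g) were dosed iv (jugular or tail vein) in ethanol plus 0.9% NaCl/rat serum (1:1). Doses were 2 μCi of [125I]iodonorhexestrol (≤15 pmol/dose), or 2 μCi each of [77Br]bromonorhexestrol (≤1.25 pmol/dose) and 16α-[125I]iodoestradiol (2 pmol/dose). Rats were killed at 1, 3 or 6 h; blood and tissues were weighed and γ-counted. Thyroid weight assumed 0.005 g/100 g body weight. Mean ± SD.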

[2] = Spleen/blood distribution ratio was determined immature female rats at 3h; procedure, shortened: as §1
[3] = Esophagus/blood distribution ratio was determined in immature female rats at 1 hr with unlabeled estradiol
Procedure, shortened: (§2)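 Immature (25-day, ca. 50 g) Sprague-Dawley female rats received an iv injection (jugular or tail vein) of HPLC-purified tracer in ethanol plus 0.9% NaCl/rat serum 1:1. Doses were 2 μCi [125I]iodo tracer (≤15 pmol), or 2 μCi [77Br]bromo tracer (≤1.25 pmol) with 2 μCi 16α-[125I]iodoestradiol. Animals were killed at 1 h; blood and tissues were weighed and γ-counted. Blocking: coinjected unlabeled estradiol, 9 μg (iodo) or 18 μg (bromo). Mean ± SD.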

[4] = Esophagus/blood distribution ratio was determined in immature female rats at 3h
Procedure, shortened: (§3)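 Dual-label study in immature 25-day female Sprague-Dawley rats (ca. 50 g). Each received 2 μCi [77Br]bromo tracer (≤1.25 pmol/dose) and 2 μCi 16α-[125I]iodoestradiol (2 pmol/dose) by tail or jugular vein, in ethanol diluted with saline/rat serum 1:1. Rats were killed at 3 or 6 h; blood and 11 tissues were weighed and counted. Five rats per time point; mean ± SD.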

[5] = Esophagus/blood distribution ratio was determined in immature female rats at 6 hr; procedure, shortened: as §3
[6] = Muscle/blood distribution ratio was determined immature female rats at 1 hr with unlabeled estradiol; procedure, shortened: as §2
[7] = Muscle/blood distribution ratio was determined in immature female rats at 1 hr; procedure, shortened: as §2
[8] = Muscle/blood distribution ratio was determined in immature female rats at 3h; procedure, shortened: as §3
[9] = Thyroid/blood distribution ratio was determined in immature female rats at 3h; procedure, shortened: as §1
[10] = Thyroid/blood distribution ratio was determined in immature female rats at 6 hr; procedure, shortened: as §1
[11] = Kidney/blood distribution ratio was determined in immature female rats at 6 hr; procedure, shortened: as §3
[12] = Liver/blood distribution ratio was determined in immature female rats at 1 hr; procedure, shortened: as §2
[13] = Liver/blood distribution ratio was determined in immature female rats at 1 hr with unlabeled estradiol; procedure, shortened: as §2
[14] = Liver/blood distribution ratio was determined in immature female rats at 3h; procedure, shortened: as §3
[15] = Liver/blood distribution ratio was determined in immature female rats at 6 hr; procedure, shortened: as §3
[16] = Lung/blood distribution ratio was determined in immature female rats at 1 hr; procedure, shortened: as §2
[17] = Lung/blood distribution ratio was determined in immature female rats at 3h; procedure, shortened: as §3
[18] = Lung/blood distribution ratio was determined in immature female rats at 6 hr; procedure, shortened: as §3
[19] = Spleen/blood distribution ratio was determined immature female rats at 6 hr; procedure, shortened: as §1
[20] = Spleen/blood distribution ratio was determined in immature female rats at 1 hr with unlabeled estradiol
[21] = Kidney/blood distribution ratio was determined in immature female rats at 1 hr; procedure, shortened: as §2
[22] = Kidney/blood distribution ratio was determined in immature female rats at 1 hr with unlabeled estradiol; procedure, shortened: as §2
[23] = Tissue/blood distribution ratio was measured in immature female rats at 1 hr; procedure, shortened: as §1
[24] = Tissue/blood distribution ratio was measured in immature female rats at 1h, unlabeled estradiol (18 microg) coinjected
Procedure, shortened: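 Immature female rats given iv [77Br]bromonorhexestrol with 16α-[125I]iodoestradiol (2 μCi each) plus 18 μg unlabeled estradiol coinjected; killed at 1 h. Tissue and blood were weighed and counted, and tissue-to-blood radioactivity ratios were computed; 5 animals, mean ± SD.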

[25] = Tissue/blood distribution ratio was measured in immature female rats at 3h; procedure, shortened: as §1
[26] = Tissue/blood distribution ratio was measured in immature female rats at 6 hr; procedure, shortened: as §1
[27] = Thyroid/blood distribution ratio was determined in immature female rats at 1 hr; procedure, shortened: as §1
[28] = Thyroid/blood distribution ratio was determined in immature female rats at 1 hr with unlabeled estradiol
Procedure, shortened: (§4)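 Same iv biodistribution in immature female rats, killed at 1 h, with unlabeled estradiol coinjected to block receptor uptake: 9 μg with [125I]iodonorhexestrol (3 rats), 18 μg with the [77Br]bromonorhexestrol/16α-[125I]iodoestradiol pair (5 rats). Tissue and blood radioactivity were counted as % injected dose/g and tissue-to-blood ratio.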

[29] = Uterus/blood distribution ratio was measured in immature female rats at 1 hr; procedure, shortened: as §1
[30] = Uterus/blood distribution ratio was measured in immature female rats at 3h; procedure, shortened: as §1
[31] = Uterus/blood distribution ratio was measured in immature female rats at 6 hr; procedure, shortened: as §1
[32] = Kidney/blood distribution ratio was determined in immature female rats at 3h; procedure, shortened: as §3
[33] = Muscle/blood distribution ratio was determined in immature female rats at 6 hr; procedure, shortened: as §3
[34] = Uterus/blood distribution of compound was measured in immature female rats at 1 hr with unlabeled estradiol; procedure, shortened: as §4
[35] = species on record: Rattus norvegicus; assay: Percent injected dose per gram Muscle at 1 hr; procedure, shortened: as §2
[36] = species on record: Rattus norvegicus; assay: Percent injected dose per gram Uterus at 3h; procedure, shortened: as §3
[37] = species on record: Rattus norvegicus; assay: Percent injected dose per gram kidney at 6 hr; procedure, shortened: as §3
[38] = species on record: Rattus norvegicus; assay: Percent injected dose per gram spleen at 6 hr; procedure, shortened: as §1
[39] = Lung/blood distribution ratio was determined in immature female rats at 1 hr with unlabeled estradiol; procedure, shortened: as §2
[40] = Esophagus/blood distribution ratio was determined in immature female rats at 1 hr; procedure, shortened: as §2

C[C@]12CC[C@@H]3c4ccc(O)cc4CC[C@H]3[C@@H]1C[C@@H](I)[C@@H]2O showed a Ratio [1] of 0.46, a Ratio [2] of 0.27 and a Ratio [3] of 0.95. The Ratio [4] was 0.47, the Ratio [5] was 0.76 and the Ratio [6] was 0.5. The Ratio [7] was 0.42, the Ratio [8] was 0.25 and the Ratio [9] was 192.8. For the same compound, the Ratio [10] was 472.6, the Ratio [11] was 3.49 and the Ratio [12] was 3.55. The Ratio [13] was 3.95, the Ratio [14] was 4.76 and the Ratio [15] was 6.28. For the same compound, the Ratio [16] was 0.86, the Ratio [17] was 0.67 and the Ratio [18] was 0.93. The Ratio [19] was 0.35, the Ratio [20] was 0.67 and the Ratio [21] was 2. The Ratio [22] was 1.4, the Ratio [23] was 1 and the Ratio [24] was 1. For the same compound, the Ratio [25] was 1, the Ratio [26] was 1 and the Ratio [27] was 30.8. It also gave a Ratio [28] of 44.5, a Ratio [29] of 9.54 and a Ratio [30] of 7.36. It also gave a Ratio [31] of 9.14, a Ratio [32] of 1.83 and a Ratio [33] of 0.27. For the same compound, the Ratio [34] was 1.37, the Injected dose [35] was 0.53% and the Injected dose [36] was 6.83%. The Injected dose [37] was 0.4%, the Injected dose [38] was 0.08% and the Ratio [39] was 1.08. The Ratio [40] was 0.62.
